aSyn UTR inh: MLPCN primary screen, SNCA 5' untranslated region. alpha-synuclein 5'UTR reporter, inhibitor activity. inhibition, % (tested at 7.5 µM). 0.82% of 300,000 active. AID 1813, 2009; in the data active means inhibition above about 60%; inconclusive means no clear call, values can overlap the other calls;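 further: H4 neuroglioblastoma cells stably carrying SNCA 5'UTR luciferase fusion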
PAX8 reporter: inhibitors of PAX8-driven TPO luciferase reporter, primary screen, RMG-I cells, single concentration | 1.2% of 360,000 active | SteadyGlo, 24 h | inhibition, % at 12.6 µM;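 active means mean replicate inhibition at least 60% with every replicate also reaching 60%; inconclusive means only one of the two criteria is met; inactive means mean below 60% and not all replicates reaching 60%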;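 further: luciferase light reporting Pax8 driven TPO promoter activity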
EWS-Fli block: EWS/Fli-driven NR0B1 reporter inhibitors, primary screen, A673 cells, NR0B1 luciferase, luminescence, MLPCN library. 0.67% of 350,000 active. viability-normalised. inhibition, % at 12.6 µM;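 active means mean inhibition of at least 50% after viability correction, with every replicate also passing that limit; inconclusive means mean reaches 50% but only one of two replicates passes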;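 further: firefly luciferase signal divided by Alamar Blue viability fluorescence both relative to DMSO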
Shn3 inh set2: reduction of Shn3 3'UTR firefly luciferase signal, primary screen, Schnurri-3 inhibitor project, cell-based, Clone20 osteoblasts, set 2 | Clone20 osteoblast Shn3 3'UTR firefly luciferase, 24 h | inhibition, % at 12.5 µM | 0.52% of 360,000 active;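 active means mean inhibition of at least 75% with every replicate also reaching 75%; inconclusive means mean inhibition at least 75% but some replicate below; inactive means mean inhibition below 75%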
LMP1 NFkB inh: EBV LMP1-driven NF-kappaB luciferase reporter inhibitors, primary screen, cell-based, luminescence, single point | LMP1-induced NF-kappaB luciferase reporter cells | inhibition, % at 12.5 µM | 0.69% of 350,000 active; in the data active means inhibition above about 41%; inconclusive means no clear call, values can overlap the other calls
FN deposition inh: inhibitors of fibronectin matrix deposition, primary screen, AH1F cells, Alexa488-fibronectin fluorescence, plate reader. AH1F fibroblasts, overnight. inhibition, % at 12.6 µM. 0.086% of 350,000 active;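 active means mean inhibition across replicates of 30% or more, regardless of how many single replicates reach that level; inconclusive means mean under 30% yet at least half of replicates reach 30%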
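Assay system: AH1F fibroblasts assembling fluorescent fibronectin matrix; Amount: 10000 AH1F cells per well; Buffer or medium: DMEM, 2% serum; Probe or stimulus: Alexa488-fibronectin, 24 nM final in well; Doses: single compound dose, delivered by pin transfer; Incubation: 1 h adhesion, overnight exposure; Measured by: fluorescence 485/525 nm; Read-out: fibronectin deposition inhibition.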
Numbers stand for hits; i = inactive; ? = inconclusive; nt = no result shown; ! = a repeat was not active. Most compounds without a hit are left out; they make up all but 2.1% or so of the library.

SMILES	aSyn UTR inh	PAX8 reporter	EWS-Fli block	Shn3 inh set2	LMP1 NFkB inh	FN deposition inh
Cc1cnc(NC(=O)CCNC(=O)c2ccccc2Cl)s1	i	i	i	i	i	i
C[C@@H]1CN([C@@H](C)CO)C(=O)c2cc(NC(=O)Nc3ccc(C(F)(F)F)cc3)ccc2O[C@H]1CN(C)Cc1ccc(C(F)(F)F)cc1	nt	70.1	i	nt	nt	nt
C[C@@H]1CN([C@@H](C)CO)S(=O)(=O)c2ccc(C#C[C@@H](C)O)cc2O[C@H]1CN(C)Cc1ccccn1	nt	nt	i	nt	nt	nt
C[C@@H]1CCCCO[C@@H](CN(C)Cc2ccc(C(F)(F)F)cc2)[C@H](C)CN([C@H](C)CO)C(=O)c2cc(NC(=O)Cc3ccccc3)ccc2O1	nt	91	i	nt	nt	nt
Cc1ccc(CCNC(=O)CCn2ccc3cc(S(=O)(=O)N4CCCC4)ccc32)cc1	i	i	i	i	i	i
Cc1ccc(NC(=S)N=Nc2c(O)n(C)c3ccc(S(=O)(=O)N4CCOCC4)cc23)cc1	75	i	nt	i	?	i
O=C1/C(=C\c2ccco2)SC(=S)N1c1ccc(O)cc1	i	90.9	i	i	i	i
C=CCOC(=O)c1[nH]c2c(c1C)C(=O)CC(c1cc(OC)c(OC)c(OC)c1)C2 (stereo unspecified)	i	nt	nt	88	i	nt
CCOc1ccc(OCc2cccc(C(=O)N3CCCCCC3)c2)cc1	76.0	i	?	i	53.2	i
C[C@@H]1CN([C@H](C)CO)C(=O)c2cccc(NC(=O)c3nc4ccccc4s3)c2O[C@H]1CN(C)C(=O)Nc1cccc2ccccc12	nt	nt	nt	nt	nt	i
CCc1ccc(NC(=O)c2cnn(-c3ccccc3)c2C)cc1	i	nt	nt	i	i	nt
O=C(N[C@@H]1CC[C@H](CCn2cc(-c3ccccc3)nn2)O[C@@H]1CO)c1ccccc1F	nt	i	i	nt	nt	i
Cc1cccc(S(=O)(=O)N(C)C[C@@H]2OCc3ccccc3-c3c(n(C)c4ccccc34)C(=O)N([C@@H](C)CO)C[C@@H]2C)c1	nt	nt	i	nt	nt	i
COc1ccc2nc(C)cc(SCC(=O)N/N=C/c3ccc(O)cc3O)c2c1	79.8	i	nt	86.9	i	i
O=C(C[C@@H]1CC[C@@H]2[C@H](COC[C@@H](O)CN2Cc2ccc(Oc3ccccc3)cc2)O1)N1CCCCC1	nt	i	i	nt	nt	i
COc1ccc(-c2ccc3c(c2)[C@@H]2[C@@H](CCN2S(=O)(=O)c2ccc(OC)cc2)[C@@H](CO)N3C)cc1	nt	85	i	nt	nt	i
COC(=O)[C@@]1(Cc2ccc(F)cc2)[C@H]2c3cc(C(=O)N4CCCC4)n(CCc4ccccn4)c3C[C@H]2CN1C(=O)c1ccccc1	nt	i	i	nt	nt	43.9
C[C@@H]1CN([C@@H](C)CO)S(=O)(=O)c2ccc(-c3cccnc3)cc2O[C@H]1CN(C)C(=O)C1CC1	nt	nt	i	nt	nt	nt
CC(=O)Oc1ccc(/C=C/c2nc3ccccc3c(=O)o2)cc1	i	i	i	i	i	i
COCCCC/C(=N\OCCN)c1ccc(C(F)(F)F)cc1	i	i	i	i	68.3!	i
COc1ccc(NC(=S)Nc2ccc3nc(C)c(C)nc3c2)cc1	i	i	nt	i	i	i
Fc1ccc(-c2nnc(NC3=NCCCCC3)o2)cc1	98	nt	nt	i	65	nt
O=C(NCCCN1CCOCC1)[C@H]1[C@H](CO)[C@H]2Cn3c(cccc3=O)[C@@H]1N2C(=O)C1CCCC1	nt	i	i	nt	nt	nt
O=[N+]([O-])c1ccc(-c2ccc(/C=N/Nc3nc(N4CCCCC4)nc(N4CCCCC4)n3)o2)cc1	i	i	i	i	i	i
COc1cccc(C2CC(c3cccs3)=NN2C(=O)CSC2=NN3CCCC(=O)N=C3S2)c1OC (stereo unspecified)	i	i	i	i	i	i
SMILES	aSyn UTR inh	PAX8 reporter	EWS-Fli block	Shn3 inh set2	LMP1 NFkB inh	FN deposition inh
Cc1cn([C@@H](CCCCNC(=O)OC(C)(C)C)C(=O)NCCCCCCCCCCC(=O)N2CCN(C(=O)OC(C)(C)C)CC2)nn1	nt	nt	nt	90	i	nt
O=C(C[C@H]1CC[C@@H]2[C@H](COC[C@@H](O)CN2Cc2nccs2)O1)NCc1ccc(F)cc1	nt	i	i	nt	nt	i
CCc1n[nH]c(=S)n1/N=C/c1ccc(N(C)c2ccccc2)cc1	i	i	i	i	75.7	i
C[C@@H]1CCCCO[C@H](CN(C)C(=O)Nc2ccc(F)cc2)[C@H](C)CN([C@H](C)CO)C(=O)c2cc(NC(=O)Cc3ccccc3)ccc2O1	nt	i	i	nt	nt	nt
O=C(C[C@@H]1C[C@H]2c3cc(NC(=O)NC4CCCC4)ccc3O[C@H]2[C@H](CO)O1)NCc1ccc(Oc2ccccc2)cc1	nt	66.1	60.4	nt	nt	i
C[C@H](CO)N1C[C@H](C)[C@H](CN(C)Cc2ccc(C(=O)O)cc2)Oc2ncc(C#CCN(C)C)cc2C1=O	nt	i	i	nt	nt	i
COc1ccc(N/N=C(\C#N)C(N)=O)cc1	i	i	i	i	i	i
CCS(=O)(=O)N1CCCCN2[C@H](CO)[C@H](c3ccc(-c4cccc(C#N)c4)cc3)[C@H]2C1	nt	i	nt	nt	nt	nt
O=C(Nc1nnc(C23CC4CC(CC(C4)C2)C3)s1)c1ccco1	i	i	nt	i	i	i
C=CC[C@H](CC(=O)N(CCO)Cc1ccccc1)C(=O)N[C@@H](COC(=O)[C@H](CC=C)CC(=O)OC(C)(C)C)Cc1c[nH]c2ccccc12	nt	103.3	i	i	i	i
CCCc1ccc(C(=O)NNC(=O)c2ccc(Cl)cc2)cc1	i	nt	nt	i	i	i
CCc1ccc(NC(=O)c2nc(S(=O)(=O)Cc3ccccc3)ncc2Cl)cc1	90.7	i	nt	96.2	i	50.8
CC=Cc1ccc2n(c1=O)C[C@H]1[C@H](CO)[C@@H](C(=O)NCCC)[C@@H]2N1CC1CC1 (mixture of isomers)	nt	nt	i	nt	nt	nt
Cc1cc(NC(c2ccc(Cl)cc2)c2ccc3cccnc3c2O)no1 (stereo unspecified)	85	nt	nt	89	70	nt
CC(C)CCCCCCCCCCCCC(=O)NCC(=O)NC1C(O)C(O)C(Nc2ncnc3nc[nH]c23)OC1C(O)CO (stereo unspecified)	nt	nt	nt	97	88	nt
CN1C(=O)c2cccc(NCCCCCCN3C(=O)c4ccccc4C3=O)c2C1=O	i	nt	nt	88	i	nt
COc1cccc(-c2cnc3c(NC=O)cc(-c4ccc(O)c(OC)c4)cn23)c1	nt	i	i	i	nt	i
CC1=C(CO)C(=O)OC([C@@H](C)C2CC[C@H]3C4C[C@H]5O[C@]56[C@@H](O)C=CC(=O)[C@]6(C)C4CC[C@]23C)C1 (stereo partly specified)	i	nt	64	98	83	nt
CNC[C@@H]1Oc2ncc(Br)cc2C(=O)N([C@@H](C)CO)C[C@@H]1C	nt	i	i	nt	nt	nt
COc1ccc(/C=C2/CCc3ccccc3C2=O)cc1OC	i	i	nt	i	i	i
C[C@@H]1CCCCO[C@@H](CN(C)CC2CCCCC2)[C@H](C)CN([C@H](C)CO)C(=O)c2cc(NS(=O)(=O)c3cn(C)cn3)ccc2O1	nt	i	i	nt	nt	nt
COC(=O)c1[nH]c2ccc(Br)cc2c1NC(=O)CN1CCN(C2CCCCC2)CC1	75.1	i	nt	i	i	i
O=S(=O)(N[C@@H]1CC[C@@H](CCn2cc(C3(O)CCCC3)nn2)O[C@@H]1CO)c1ccccc1	nt	i	i	nt	nt	nt
CC(C)c1nnc(NC(=O)c2ccc(N3C(=O)CCC3=O)cc2)s1	i	i	i	i	86	i
N#Cc1c(-c2ccco2)cc(-c2ccc(F)cc2)nc1N	i	nt	nt	i	i	nt

Source: PubChem (Broad Institute)
